Measured values from ChEMBL document CHEMBL1142136, “Contribution of target gene mutations and efflux to decreased susceptibility of Salmonella enterica serovar typhimurium to fluoroquinolones and other antimicrobials” (2007).
≈ marks a conversion by molar mass, not a printed value.

What was measured:
Format in all cases: functional, Salmonella enterica subsp. enterica serovar Typhimurium
Salmonella typhimurium [1] = test: Antimicrobial activity against Salmonella enterica serovar Typhimurium CHS38 acrAB::Kan with GyrA D87G mutation
Procedure, shortened: (§1)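 MICs measured by broth microdilution on the Sensititre automated system and interpreted by CLSI broth microdilution standards. Ciprofloxacin was also tested by agar dilution, widening the range to 0.0075–128 μg/ml. Quality control strains were E. coli ATCC 25922 and 35218, E. faecalis ATCC 29212, S. aureus ATCC 29213 and P. aeruginosa ATCC 27853.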

Salmonella typhimurium [2] = test: Antimicrobial activity against Salmonella enterica serovar Typhimurium S21-3 tolC::Kan with GyrA S83F, ParC S80I mutation; procedure, shortened: as §1
Salmonella typhimurium [3] = test: Antimicrobial activity against Salmonella enterica serovar Typhimurium S21-3 with GyrA S83F, ParC S80I mutation; procedure, shortened: as §1
Salmonella typhimurium [4] = test: Antimicrobial activity against Salmonella enterica serovar Typhimurium CS3 with GyrA S83F, D87N, ParC S80I mutation; procedure, shortened: as §1
Salmonella typhimurium [5] = test: Antimicrobial activity against Salmonella enterica serovar Typhimurium CHS18 gyrA+ with GyrA S38F mutation; procedure, shortened: as §1
Salmonella typhimurium [6] = test: Antimicrobial activity against Salmonella enterica serovar Typhimurium CHS14 gyrA+ with GyrA D87G mutation; procedure, shortened: as §1
Salmonella typhimurium [7] = test: Antimicrobial activity against Salmonella enterica serovar Typhimurium CHS18 acrAB::Kan with GyrA S38F mutation; procedure, shortened: as §1
Salmonella typhimurium [8] = test: Antimicrobial activity against Salmonella enterica serovar Typhimurium S21-2 tolC::Kan with GyrA S83F, ParC S80I mutation; procedure, shortened: as §1
Salmonella typhimurium [9] = test: Antimicrobial activity against Salmonella enterica serovar Typhimurium S21 tolC::Kan
Procedure, shortened: (§2)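 MICs by automated broth microdilution panels, interpreted to CLSI broth microdilution standards. Ciprofloxacin additionally tested by agar dilution across 0.0075 to 128 μg/ml. Quality control strains: E. coli ATCC 25922 and 35218, Enterococcus faecalis ATCC 29212, S. aureus ATCC 29213, P. aeruginosa ATCC 27853. Test strains are kanamycin-marked deletion mutants of ground-beef isolate S21.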

Salmonella typhimurium [10] = test: Antimicrobial activity against Salmonella enterica serovar Typhimurium CS9 with GyrA S83F, D87N, ParC S80I mutation; procedure, shortened: as §1
Salmonella typhimurium [11] = test: Antimicrobial activity against Salmonella enterica serovar Typhimurium S21-3 acrAB::Kan with GyrA S83F, ParC S80I mutation; procedure, shortened: as §1
Salmonella typhimurium [12] = test: Antimicrobial activity against Salmonella enterica serovar Typhimurium CS1 tolC::Kan with GyrA S83F, D87N, ParC S80I mutation; procedure, shortened: as §1
Salmonella typhimurium [13] = test: Antimicrobial activity against Salmonella enterica serovar Typhimurium S21-4 with GyrA S83F, ParC S80I mutation; procedure, shortened: as §1
Salmonella typhimurium [14] = test: Antimicrobial activity against Salmonella enterica serovar Typhimurium GyrA S21-1 acrAB::Kan with GyrA S83F mutation; procedure, shortened: as §1
Salmonella typhimurium [15] = test: Antimicrobial activity against Salmonella enterica serovar Typhimurium S21-3 gyrA+ with ParC S80I mutation; procedure, shortened: as §1
Salmonella typhimurium [16] = test: Antimicrobial activity against Salmonella enterica serovar Typhimurium S21-4 acrAB::Kan with GyrA S83F, ParC S80I mutation; procedure, shortened: as §1
Salmonella typhimurium [17] = test: Antimicrobial activity against Salmonella enterica serovar Typhimurium CS9 acrAB::Kan with GyrA S83F, D87N, ParC S80I mutation; procedure, shortened: as §1
Salmonella typhimurium [18] = test: Antimicrobial activity against Salmonella enterica serovar Typhimurium CS1 with GyrA S83F, D87N, ParC S80I mutation; procedure, shortened: as §1
Salmonella typhimurium [19] = test: Antimicrobial activity against Salmonella enterica serovar Typhimurium S21-2 acrAB::Kan with GyrA S83F, ParC S80I mutation; procedure, shortened: as §1
Salmonella typhimurium [20] = test: Antimicrobial activity against Salmonella enterica serovar Typhimurium CHS38 with GyrA D87G mutation; procedure, shortened: as §1
Salmonella typhimurium [21] = test: Antimicrobial activity against Salmonella enterica serovar Typhimurium S21-1 GyrA S83F mutant; procedure, shortened: as §1
Salmonella typhimurium [22] = test: Antimicrobial activity against Salmonella enterica serovar Typhimurium S21-2 with GyrA S83F, ParC S80I mutation; procedure, shortened: as §1
Salmonella typhimurium [23] = test: Antimicrobial activity against Salmonella enterica serovar Typhimurium S21 acrAB::Kan; procedure, shortened: as §2
Salmonella typhimurium [24] = test: Antimicrobial activity against Salmonella enterica serovar Typhimurium CS3 acrAB::Kan with GyrA S83F, D87N, ParC S80I mutation; procedure, shortened: as §1
Salmonella typhimurium [25] = test: Antimicrobial activity against Salmonella enterica serovar Typhimurium S21 gyrA+; procedure, shortened: as §1
Salmonella typhimurium [26] = test: Antimicrobial activity against Salmonella enterica serovar Typhimurium CS1 gyrA+ with GyrA S83F, D87N, ParC S80I mutation; procedure, shortened: as §1
Salmonella typhimurium [27] = test: Antimicrobial activity against Salmonella enterica serovar Typhimurium CHS38 tolC::Kan with GyrA D87G mutation; procedure, shortened: as §1
Salmonella typhimurium [28] = test: Antimicrobial activity against Salmonella enterica serovar Typhimurium CS3 tolC::Kan with GyrA S83F, D87N, parC S80I mutation; procedure, shortened: as §1
Salmonella typhimurium [29] = test: Antimicrobial activity against Salmonella enterica serovar Typhimurium CS3 gyrA+ with GyrA S83F, D87N, ParC S80I mutation; procedure, shortened: as §1
Salmonella typhimurium [30] = test: Antimicrobial activity against Salmonella enterica serovar Typhimurium CHS14 acrAB::Kan with GyrA D87G mutation; procedure, shortened: as §1
Salmonella typhimurium [31] = test: Antimicrobial activity against Salmonella enterica serovar Typhimurium CHS18 with GyrA S38F mutation; procedure, shortened: as §1
Salmonella typhimurium [32] = test: Antimicrobial activity against Salmonella enterica serovar Typhimurium CHS18 tolC::Kan with GyrA S38F mutation; procedure, shortened: as §1
Salmonella typhimurium [33] = test: Antimicrobial activity against Salmonella enterica serovar Typhimurium CHS38 gyrA+ with GyrA D87G mutation; procedure, shortened: as §1
Salmonella typhimurium [34] = test: Antimicrobial activity against Salmonella enterica serovar Typhimurium S21-1 tolC::Kan with GyrA S83F mutation; procedure, shortened: as §1
Salmonella typhimurium [35] = test: Antimicrobial activity against Salmonella enterica serovar Typhimurium CS9 tolC::Kan with GyrA S83F, D87N, ParC S80I mutation; procedure, shortened: as §1
Salmonella typhimurium [36] = test: Antimicrobial activity against Salmonella enterica serovar Typhimurium CS1 acrAB::Kan with GyrA S83F, D87N, ParC S80I mutation; procedure, shortened: as §1
Salmonella typhimurium [37] = test: Antimicrobial activity against Salmonella enterica serovar Typhimurium CHS14 tolC::Kan with GyrA D87G mutant; procedure, shortened: as §1
Salmonella typhimurium [38] = test: Antimicrobial activity against Salmonella enterica serovar Typhimurium CS9 gyrA+ with GyrA S83F, D87N, ParC S80I mutation; procedure, shortened: as §1
Salmonella typhimurium [39] = test: Antimicrobial activity against Salmonella enterica serovar Typhimurium CHS14 with GyrA D87G mutation; procedure, shortened: as §1
Salmonella typhimurium [40] = test: Antimicrobial activity against Salmonella enterica serovar Typhimurium S21-4 tolC::Kan with GyrA S83F, ParC S80I mutation; procedure, shortened: as §1
Salmonella typhimurium [41] = test: Antimicrobial activity against Salmonella enterica serovar Typhimurium S21-2 gyrA+ with ParC S80I mutation; procedure, shortened: as §1
Salmonella typhimurium [42] = test: Antimicrobial activity against Salmonella enterica serovar Typhimurium S21; procedure, shortened: as §1
Salmonella typhimurium [43] = test: Antimicrobial activity against Salmonella enterica serovar Typhimurium S21-1 gyrA+; procedure, shortened: as §1
Salmonella typhimurium [44] = test: Antimicrobial activity against Salmonella enterica serovar Typhimurium S21-4 gyrA+ with ParC S80I mutation; procedure, shortened: as §1

With CCn1cc(C(=O)O)c(=O)c2ccc(C)nc21 [NALIDIXIC ACID] the MIC (Salmonella typhimurium [1]) was 1 µg/mL (≈ 4.31 µM), the MIC (Salmonella typhimurium [2]) was 32 µg/mL (≈ 138 µM) and the MIC (Salmonella typhimurium [3]) was over 256 µg/mL. The MIC (Salmonella typhimurium [4]) was over 256 µg/mL, the MIC (Salmonella typhimurium [5]) was 32 µg/mL (≈ 138 µM) and the MIC (Salmonella typhimurium [6]) was 4 µg/mL (≈ 17.2 µM). For the same molecule, the MIC (Salmonella typhimurium [7]) was 16 µg/mL (≈ 68.9 µM), the MIC (Salmonella typhimurium [8]) was 64 µg/mL (≈ 276 µM) and the MIC (Salmonella typhimurium [9]) was 1 µg/mL (≈ 4.31 µM). It also gave an MIC (Salmonella typhimurium [10]) of over 256 µg/mL, an MIC (Salmonella typhimurium [11]) of 64 µg/mL (≈ 276 µM) and an MIC (Salmonella typhimurium [12]) of 256 µg/mL (≈ 1100 µM). For the same molecule, the MIC (Salmonella typhimurium [13]) was over 256 µg/mL, the MIC (Salmonella typhimurium [14]) was 32 µg/mL (≈ 138 µM) and the MIC (Salmonella typhimurium [15]) was over 256 µg/mL. It also gave an MIC (Salmonella typhimurium [16]) of over 256 µg/mL, an MIC (Salmonella typhimurium [17]) of over 256 µg/mL and an MIC (Salmonella typhimurium [18]) of over 256 µg/mL. The MIC (Salmonella typhimurium [19]) was 64 µg/mL (≈ 276 µM), the MIC (Salmonella typhimurium [20]) was 32 µg/mL (≈ 138 µM) and the MIC (Salmonella typhimurium [21]) was 256 µg/mL (≈ 1100 µM). The MIC (Salmonella typhimurium [22]) was over 256 µg/mL, the MIC (Salmonella typhimurium [23]) was 1 µg/mL (≈ 4.31 µM) and the MIC (Salmonella typhimurium [24]) was over 256 µg/mL. It also gave an MIC (Salmonella typhimurium [25]) of 4 µg/mL (≈ 17.2 µM), an MIC (Salmonella typhimurium [26]) of 4 µg/mL (≈ 17.2 µM) and an MIC (Salmonella typhimurium [27]) of 0.5 µg/mL (≈ 2.15 µM). It also gave an MIC (Salmonella typhimurium [28]) of 256 µg/mL (≈ 1100 µM), an MIC (Salmonella typhimurium [29]) of 4 µg/mL (≈ 17.2 µM) and an MIC (Salmonella typhimurium [30]) of 8 µg/mL (≈ 34.4 µM). It also gave an MIC (Salmonella typhimurium [31]) of 256 µg/mL (≈ 1100 µM), an MIC (Salmonella typhimurium [32]) of 32 µg/mL (≈ 138 µM) and an MIC (Salmonella typhimurium [33]) of 8 µg/mL (≈ 34.4 µM). For the same molecule, the MIC (Salmonella typhimurium [34]) was 32 µg/mL (≈ 138 µM), the MIC (Salmonella typhimurium [35]) was 256 µg/mL (≈ 1100 µM) and the MIC (Salmonella typhimurium [36]) was over 256 µg/mL. The MIC (Salmonella typhimurium [37]) was 16 µg/mL (≈ 68.9 µM), the MIC (Salmonella typhimurium [38]) was 4 µg/mL (≈ 17.2 µM) and the MIC (Salmonella typhimurium [39]) was 128 µg/mL (≈ 551 µM). It also gave an MIC (Salmonella typhimurium [40]) of over 256 µg/mL, an MIC (Salmonella typhimurium [41]) of 64 µg/mL (≈ 276 µM) and an MIC (Salmonella typhimurium [42]) of 4 µg/mL (≈ 17.2 µM). The MIC (Salmonella typhimurium [43]) was 4 µg/mL (≈ 17.2 µM) and the MIC (Salmonella typhimurium [44]) was over 256 µg/mL.
